Test results reported in PubChem BioAssay AID602138 (Broad Institute, 2011).
Calls of active or inactive are those of the source. How the calls were made is not given here.

Assay: cholesterol efflux inhibition via mutant SR-BI C384S, dose response, mechanism study for SR-BI HDL uptake inhibitor project, cell-based, ldlA CHO, [3H]cholesterol, dry powder (AID 602138)
Conditions: ldlA CHO cells mSR-BI C384S, [3H]cholesterol efflux to HDL; at 25 µM (top of the series)
Outline: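 System: ldlA CHO cells carrying mutant Cys384S SR-BI, [3H]cholesterol-prelabelled; medium: HEPES-buffered pH 7.4 assay medium with 0.5% fatty acid-free BSA; probe or stimulus: HDL, 100 µg/mL final; compound dosing: 0.5% DMSO with compound; incubation: 1 h compound pre-exposure at 37 °C, 2 h efflux; detection: scintillation counting, medium and lysate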

Compound	efflux, lower = inhibition
COCC(=O)N1CCc2cc(-c3csc(NC(=O)c4cc(OC)cc(OC)c4)n3)ccc21	6.26% (active)
C[C@H](C(=O)NC1CCCC1)N(C(=O)Cn1nnc(-c2ccc3c(c2)OCO3)n1)C1CCCCC1	5.73% (active)
